A word on the microsomal CLint: it is the rate of metabolic loss divided by the concentration. One may read the Ki as the equilibrium dissociation constant of an inhibitor or competing ligand from its target. By bioavailability is commonly meant dose-corrected exposure relative to a reference, in per cent. Low values mean little systemic uptake, high ones much systemic uptake. In general, clearance refers to a measure of how efficiently the substance is removed, as volume per time.

Each structure is given as a SMILES string. Some results are limits rather than exact numbers.

Series [1] in a line: Plasma protein binding in rat. The note with it: read-out: PPB (converted).
A short description of series [2]: Intrinsic clearance in rat liver microsome measured per mg of protein. It counts as ADME. The note with it: liver microsomes. A general note: Liver microsomes are vesicles of endoplasmic reticulum, rich in cytochrome P450 enzymes.
Series [3] concerns Hepatocyte. In words: Intrinsic clearance in human hepatocytes. Format: ADME, cell-based, Liver.
Series [4] can be described thus: Permeability from apical to basolateral side of the human Caco-2 membrane. Format: ADME, cell-based. The note with it: read-out: permeability. Background: Passage across Caco-2 layers is used to estimate intestinal permeability.
Series [5] is described as follows: Intrinsic clearance in human liver microsome measured per mg of protein. It counts as ADME. The note with it: liver microsomes.
Series [6] can be described thus: Volume of distribution at steady state in Wistar rat at 1 mg/kg, iv. Details: dose 1 mg/kg, route intravenous. The note with it: in vivo, read-out: Vdss. Format: ADME, organism-based. In outline: (§1)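 Male Wistar rats dosed 1 mg/kg iv or 10 mg/kg po; vehicle 5% DMA / 95% saline. Plasma pharmacokinetic parameters derived and given as mean with SD.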
For series [7], the target named is Voltage-gated inwardly rectifying potassium channel KCNH2 (Homo sapiens, UniProt Q12809). In words: Displacement of [3H]dofetolide from human ERG channel in HEK293 cells. It counts as cell-based. The gist of the method:
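Affinity for cardiac K+ channel determined by displacement of tritiated dofetolide in membrane homogenate from HEK-293 cells expressing hERG channel; reported as pKi.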
On the technique in general: Displacement assays read how much labelled ligand stays bound in the presence of the test substance.

Series [8] can be described thus: Elimination half life in Wistar rat at 1 mg/kg, iv. It counts as ADME, organism-based. Further details: dose 1 mg/kg, route intravenous. The note with it: in vivo, read-out: beta t1/2 (converted). The gist of the method: as §1
The test system of series [9] is Hepatocyte. Put plainly: Intrinsic clearance in rat hepatocytes. It counts as ADME, cell-based, Liver.
For series [10], the species on record is Homo sapiens. In words: Plasma protein binding in human. The note with it: read-out: PPB (converted).
Series [11] in a line: Permeability from basolateral to apical side of the human Caco-2 membrane. It counts as ADME, cell-based. The note with it: read-out: permeability.
A short description of series [12]: Oral bioavailability in Wistar rat at 10 mg/kg. The note with it: in vivo. Format: ADME, organism-based. In outline: as §1
Series [13] is described as follows: Clearance in Wistar rat at 1 mg/kg, iv. Format: ADME, organism-based. Further details: dose 1 mg/kg, route intravenous. The note with it: in vivo. The gist of the method: as §1
For series [14], the target named is 5-hydroxytryptamine receptor 6 (Homo sapiens, UniProt P50406). In words: Displacement of [3H]LSD from human 5HT6 receptor expressed in CHO cells.
Sequence of 5-hydroxytryptamine receptor 6 (P50406 whole entry): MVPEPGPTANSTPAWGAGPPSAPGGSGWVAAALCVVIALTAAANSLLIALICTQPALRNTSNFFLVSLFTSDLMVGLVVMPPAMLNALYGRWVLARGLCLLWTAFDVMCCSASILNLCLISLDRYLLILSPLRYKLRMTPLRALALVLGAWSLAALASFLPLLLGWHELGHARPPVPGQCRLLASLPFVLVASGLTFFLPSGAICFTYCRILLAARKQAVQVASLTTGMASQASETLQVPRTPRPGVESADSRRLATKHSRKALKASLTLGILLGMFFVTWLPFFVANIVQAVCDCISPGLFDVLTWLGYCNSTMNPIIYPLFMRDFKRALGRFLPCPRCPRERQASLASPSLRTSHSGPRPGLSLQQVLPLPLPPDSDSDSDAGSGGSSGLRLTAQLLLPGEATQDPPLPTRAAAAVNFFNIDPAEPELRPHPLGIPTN

Sequence of Voltage-gated inwardly rectifying potassium channel KCNH2 (Q12809 whole entry): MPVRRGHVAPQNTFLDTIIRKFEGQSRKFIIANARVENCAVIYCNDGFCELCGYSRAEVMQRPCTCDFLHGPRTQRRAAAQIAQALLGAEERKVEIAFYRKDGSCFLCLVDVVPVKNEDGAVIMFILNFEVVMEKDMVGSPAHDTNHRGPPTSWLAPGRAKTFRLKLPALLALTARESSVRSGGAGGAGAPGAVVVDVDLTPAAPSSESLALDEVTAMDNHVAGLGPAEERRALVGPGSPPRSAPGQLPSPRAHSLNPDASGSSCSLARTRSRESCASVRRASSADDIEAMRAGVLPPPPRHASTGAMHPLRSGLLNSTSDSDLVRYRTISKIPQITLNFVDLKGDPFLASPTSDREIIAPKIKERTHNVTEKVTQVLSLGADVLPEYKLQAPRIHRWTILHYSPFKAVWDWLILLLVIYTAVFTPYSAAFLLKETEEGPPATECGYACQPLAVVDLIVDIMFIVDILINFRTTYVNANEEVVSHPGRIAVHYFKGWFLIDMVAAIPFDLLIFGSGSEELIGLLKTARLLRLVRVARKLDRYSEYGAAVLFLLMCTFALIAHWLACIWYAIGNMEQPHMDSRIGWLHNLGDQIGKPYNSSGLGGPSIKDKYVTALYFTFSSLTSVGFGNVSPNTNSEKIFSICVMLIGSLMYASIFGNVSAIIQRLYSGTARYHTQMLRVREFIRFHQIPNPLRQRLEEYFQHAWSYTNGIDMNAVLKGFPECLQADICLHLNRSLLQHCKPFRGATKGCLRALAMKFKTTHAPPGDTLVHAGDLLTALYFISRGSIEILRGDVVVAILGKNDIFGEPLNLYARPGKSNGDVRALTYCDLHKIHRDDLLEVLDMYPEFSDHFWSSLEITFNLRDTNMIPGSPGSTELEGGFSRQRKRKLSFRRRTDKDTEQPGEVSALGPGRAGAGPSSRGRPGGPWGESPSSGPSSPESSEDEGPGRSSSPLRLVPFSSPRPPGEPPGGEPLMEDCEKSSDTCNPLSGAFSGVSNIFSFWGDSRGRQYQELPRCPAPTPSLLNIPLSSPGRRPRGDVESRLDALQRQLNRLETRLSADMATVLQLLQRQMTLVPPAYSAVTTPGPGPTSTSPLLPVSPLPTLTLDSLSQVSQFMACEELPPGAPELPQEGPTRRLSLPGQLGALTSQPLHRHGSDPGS

Turning to `COc1ccc(S(=O)(=O)N2C[C@H](C(=O)N3CCCNCC3)c3ccccc32)c2ccccc12`, the fraction unbound in series [1] is 0.029; in [10], 0.006. For the same compound, the values for the microsomal CLint in [2] and in series [5] were 105 µL/min/mg and 69 µL/min/mg, respectively. In addition, the figures for the CL in series [3] and in series [9] were 7 µL/min and 11 µL/min, respectively. Moreover, in [4], the Papp A→B is < 2.2 ×10⁻⁶ cm/s. For the same compound, in series [6], the Vd worked out at 1.9 L/kg. This compound showed a Ki in [7] of 1260 nM. Also, the half-life in series [8] was 114 min. The Papp B→A in series [11] was determined as 4.7 ×10⁻⁶ cm/s. Further, the bioavailability in series [12] came out at 23.5%. Besides, the clearance in [13] worked out at 16.5 mL/min/kg.

For `COc1ccc(S(=O)(=O)N2CC(C(=O)NCCCn3ccnc3)c3ccccc32)c2ccccc12` (racemic), the affinity in series [14] corresponds to a Ki of 79.4 nM.

In the case of `CN1CCC(N(C)C(=O)C2CN(S(=O)(=O)c3cccc4c(Cl)cccc34)c3ccccc32)CC1` (racemic), the Ki in [14] is 5.01 nM.

In series [14], `CN1CCC(N(C)C(=O)C2CN(S(=O)(=O)c3cccc4ccccc34)c3ccccc32)CC1` (racemic) showed a Ki of 31.6 nM.

Compound `COc1ccc(S(=O)(=O)N2CC(C(=O)NC3CC4CCC(C3)N4C)c3ccccc32)c2ccccc12` (racemic) had a Ki in series [14] of 31.6 nM.

`CN1CCC(N(C)C(=O)C2CN(S(=O)(=O)c3cccc4nsnc34)c3ccccc32)CC1` (racemic) showed a Ki in series [14] of 126 nM.

`Cc1c(S(=O)(=O)N2CC(C(=O)N(C)C3CCN(C)CC3)c3ccccc32)sc2ccc(Cl)cc12` (racemic) had a Ki in series [14] of 63.1 nM.

In the case of `CN1CCC(N(C)C(=O)C2CN(S(=O)(=O)c3cccs3)c3ccccc32)CC1` (racemic), the Ki in [14] was 316 nM.

`CN1CCC(N(C)C(=O)C2CN(S(=O)(=O)c3ccccc3)c3ccccc32)CC1` (racemic) had a Ki in series [14] of 316 nM.

Turning to `COc1ccc(S(=O)(=O)N2CC(C(=O)N(C)C3CCN(C)CC3)c3ccccc32)c2ccccc12` (racemic), the Ki in [14] is 7.94 nM.

On to `COc1ccc(S(=O)(=O)N2CC(C(=O)NCCCN3CCOCC3)c3ccccc32)c2ccccc12` (racemic), for which the Ki in series [14] is 31.6 nM.

Consider `CN1CCC(N(C)C(=O)C2CN(S(=O)(=O)c3cccc(C(F)(F)F)c3)c3ccccc32)CC1` (racemic), for which the affinity in series [14], expressed as Ki, was 25.1 nM.

For `COc1ccc(S(=O)(=O)N2CC(C(=O)N(C)C3CCN(C)CC3)c3ccccc32)c(C)c1C` (racemic), the inhibition constant (Ki) in series [14] was 100 nM.

For `CN1CCC(N(C)C(=O)C2CN(S(=O)(=O)c3ccc(C(F)(F)F)cc3)c3ccccc32)CC1` (racemic), the affinity in series [14], expressed as Ki, was 25.1 nM.

As to `COc1cc(C)c(S(=O)(=O)N2CC(C(=O)N(C)C3CCN(C)CC3)c3ccccc32)c(C)c1C` (racemic), the Ki in series [14] is 100 nM.

On to `COc1ccc(S(=O)(=O)N2CC(C(=O)N3CCCNCC3)c3ccccc32)c2ccccc12` (racemic), for which the Ki in series [14] was 1.26 nM.

As for `CCN(CC)CCNC(=O)C1CN(S(=O)(=O)c2ccc(OC)c3ccccc23)c2ccccc21` (racemic), the Ki in series [14] is 20 nM.

For the compound `CCN(CC)CCCNC(=O)C1CN(S(=O)(=O)c2ccc(OC)c3ccccc23)c2ccccc21` (racemic), in [14], the Ki was 79.4 nM.

In series [14], `CN1CCC(N(C)C(=O)C2CN(S(=O)(=O)c3ccc(-c4ccccc4)cc3)c3ccccc32)CC1` (racemic) gave a Ki of 126 nM.

In series [14], `CN1CCC(N(C)C(=O)C2CN(S(=O)(=O)c3cccc(-c4ccccc4)c3)c3ccccc32)CC1` (racemic) showed a Ki of 31.6 nM.

In [14], `COc1cccc(N2CCN(C(=O)C3CN(S(=O)(=O)c4ccc(OC)c5ccccc45)c4ccccc43)CC2)c1` (racemic) showed a Ki of 63.1 nM.

Compound `CN1CCC(N(C)C(=O)C2CN(S(=O)(=O)c3ccc4ccccc4c3)c3ccccc32)CC1` (racemic) gave a Ki in series [14] of 25.1 nM.

As to `CN1CCC(N(C)C(=O)C2CN(S(=O)(=O)c3ccc4c(c3)OCCO4)c3ccccc32)CC1` (racemic), affinity in series [14] was put at a Ki of 50.1 nM.

Take `Cc1cnc2c(S(=O)(=O)N3CC(C(=O)N(C)C4CCN(C)CC4)c4ccccc43)cccc2c1` (racemic): in series [14], the Ki was 316 nM.

The compound `COc1ccc(S(=O)(=O)N2CC(C(=O)N3CC(N)C3)c3ccccc32)c2ccccc12` (racemic) showed a Ki in [14] of 158 nM.

For `COc1ccc(S(=O)(=O)N2CC(C(=O)N3CC(CN)C3)c3ccccc32)c2ccccc12` (racemic), the affinity in series [14], expressed as Ki, was 79.4 nM.

As for `COc1ccc(S(=O)(=O)N2CC(C(=O)N3CCNCC3)c3ccccc32)c2ccccc12` (racemic), the affinity in [14] corresponds to a Ki of 7.94 nM.

Regarding `COc1ccc(S(=O)(=O)N2CC(C(=O)NC3CCN(C)CC3)c3ccccc32)c2ccccc12` (racemic), the Ki in [14] was 25.1 nM.

With `COc1ccc(S(=O)(=O)N2CC(C(=O)NC3CCN(Cc4ccccc4)CC3)c3ccccc32)c2ccccc12` (racemic), in series [14], the affinity corresponds to a Ki of 50.1 nM.

In [14], `CN1CCC(N(C)C(=O)C2CN(S(=O)(=O)c3ccc(OC(F)(F)F)cc3)c3ccccc32)CC1` (racemic) showed a Ki of 20 nM.

Source of the values: ChEMBL document CHEMBL1155540, “The discovery and SAR of indoline-3-carboxamides--a new series of 5-HT6 antagonists” (Bioorg Med Chem Lett, 2010).
